Assay results as given in the M2OR odorant receptor database.
Residue numbers refer to the chain shown, from its start.

Key:
Conditions in all cases: stereoisomer not certain
[1] = biological target: T1, Or10j5 (Mus musculus) (UniProt Q62007)
T1 sequence (whole entry): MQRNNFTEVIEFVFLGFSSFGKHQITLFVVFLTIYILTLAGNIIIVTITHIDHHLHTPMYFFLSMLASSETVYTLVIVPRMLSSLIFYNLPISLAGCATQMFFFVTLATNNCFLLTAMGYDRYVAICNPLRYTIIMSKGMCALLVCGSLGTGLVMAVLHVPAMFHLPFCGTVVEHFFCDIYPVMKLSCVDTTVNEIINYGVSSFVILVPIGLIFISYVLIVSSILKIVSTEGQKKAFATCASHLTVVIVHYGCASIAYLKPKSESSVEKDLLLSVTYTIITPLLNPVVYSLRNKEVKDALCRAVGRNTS
Procedure, shortened: (§1)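 Each entry records the cell line, G-protein, co-transfected protein and tags used. Methods varied with the source, often transient luciferase assays in mammalian cell lines. A receptor–molecule pair is called responsive (active) if the original authors judged its signal statistically different from baseline and non-responsive (inactive) otherwise.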

[2] = biological target: T2, Or1m1 (Mus musculus) (UniProt Q8VFM9)
T2 sequence (whole entry): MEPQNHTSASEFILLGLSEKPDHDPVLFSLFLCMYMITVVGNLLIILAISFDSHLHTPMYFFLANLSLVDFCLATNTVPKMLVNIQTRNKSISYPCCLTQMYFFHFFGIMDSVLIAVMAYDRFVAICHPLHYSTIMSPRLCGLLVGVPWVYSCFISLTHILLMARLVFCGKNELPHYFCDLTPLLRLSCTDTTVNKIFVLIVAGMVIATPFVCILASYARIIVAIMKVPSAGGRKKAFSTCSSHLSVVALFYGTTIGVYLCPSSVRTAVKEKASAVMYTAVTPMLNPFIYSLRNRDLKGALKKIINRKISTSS
Procedure, shortened: as §1

[3] = biological target: T3, Or2c1 (Mus musculus) (UniProt P23275)
T3 sequence (whole entry): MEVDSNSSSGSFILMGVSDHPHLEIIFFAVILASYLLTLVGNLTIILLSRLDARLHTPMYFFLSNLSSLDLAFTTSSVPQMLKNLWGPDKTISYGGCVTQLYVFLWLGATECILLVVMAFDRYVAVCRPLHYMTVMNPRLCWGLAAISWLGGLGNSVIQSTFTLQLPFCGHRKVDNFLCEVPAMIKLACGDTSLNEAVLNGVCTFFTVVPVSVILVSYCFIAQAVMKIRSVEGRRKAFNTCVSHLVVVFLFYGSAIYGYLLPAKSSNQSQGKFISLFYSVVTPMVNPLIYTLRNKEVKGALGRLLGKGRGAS
Procedure, shortened: as §1

[4] = biological target: T4, Or5ar1 (Mus musculus) (UniProt Q8VGS3)
T4 sequence (whole entry): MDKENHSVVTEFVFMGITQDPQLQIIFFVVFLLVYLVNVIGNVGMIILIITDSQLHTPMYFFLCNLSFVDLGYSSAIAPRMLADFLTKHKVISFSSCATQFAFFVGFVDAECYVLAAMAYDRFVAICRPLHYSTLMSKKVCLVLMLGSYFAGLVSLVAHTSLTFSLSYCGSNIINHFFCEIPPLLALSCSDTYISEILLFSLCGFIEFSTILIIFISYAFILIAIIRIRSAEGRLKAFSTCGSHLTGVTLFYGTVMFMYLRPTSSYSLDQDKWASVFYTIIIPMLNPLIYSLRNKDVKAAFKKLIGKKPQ
Procedure, shortened: as §1

[5] = biological target: T5, OR9A4 (Homo sapiens) (UniProt Q8NGU2)
T5 sequence (whole entry): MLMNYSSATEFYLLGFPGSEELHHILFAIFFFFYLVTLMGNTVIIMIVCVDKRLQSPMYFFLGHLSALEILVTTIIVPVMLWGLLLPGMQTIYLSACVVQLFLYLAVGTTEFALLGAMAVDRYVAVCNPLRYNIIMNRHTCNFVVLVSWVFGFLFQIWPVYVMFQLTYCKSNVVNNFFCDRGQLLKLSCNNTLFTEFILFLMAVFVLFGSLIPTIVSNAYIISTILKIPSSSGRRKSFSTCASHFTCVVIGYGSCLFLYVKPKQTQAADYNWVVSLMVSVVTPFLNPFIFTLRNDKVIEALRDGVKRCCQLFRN
Procedure, shortened: as §1

[6] = biological target: T6, OR9G1 (Homo sapiens) (UniProt Q8NH87)
T6 sequence (whole entry): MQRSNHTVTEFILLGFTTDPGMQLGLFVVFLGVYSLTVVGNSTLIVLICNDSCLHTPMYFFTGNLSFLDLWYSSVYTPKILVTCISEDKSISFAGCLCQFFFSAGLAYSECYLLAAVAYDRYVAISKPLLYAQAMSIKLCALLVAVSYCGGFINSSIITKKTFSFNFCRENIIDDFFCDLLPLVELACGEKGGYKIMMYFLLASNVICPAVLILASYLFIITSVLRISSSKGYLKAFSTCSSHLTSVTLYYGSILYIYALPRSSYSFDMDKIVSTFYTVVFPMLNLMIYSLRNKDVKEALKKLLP
Procedure, shortened: as §1

[7] = biological target: T7, OR9G4 (Homo sapiens) (UniProt Q8NGQ1)
T7 sequence (whole entry): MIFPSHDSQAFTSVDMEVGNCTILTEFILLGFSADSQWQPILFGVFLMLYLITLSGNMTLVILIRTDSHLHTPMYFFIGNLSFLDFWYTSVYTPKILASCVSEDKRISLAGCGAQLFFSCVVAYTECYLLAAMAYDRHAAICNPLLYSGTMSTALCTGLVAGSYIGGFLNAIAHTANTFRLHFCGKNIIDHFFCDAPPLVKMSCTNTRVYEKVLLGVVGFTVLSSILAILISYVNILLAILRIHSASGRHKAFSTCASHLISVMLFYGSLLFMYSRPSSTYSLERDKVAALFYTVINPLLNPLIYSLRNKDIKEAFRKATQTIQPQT
Procedure, shortened: as §1

[8] = system: T8, OR9G4 H6Y N206D V222A
T8 sequence (whole entry): T7 sequence (whole entry) with H6Y, N206D, V222A
Procedure, shortened: as §1

[9] = system: T9, OR9G4 N206D V222A
T9 sequence (whole entry): T7 sequence (whole entry) with N206D, V222A
Procedure, shortened: as §1

[10] = system: T10, OR9G9
T10 sequence (whole entry): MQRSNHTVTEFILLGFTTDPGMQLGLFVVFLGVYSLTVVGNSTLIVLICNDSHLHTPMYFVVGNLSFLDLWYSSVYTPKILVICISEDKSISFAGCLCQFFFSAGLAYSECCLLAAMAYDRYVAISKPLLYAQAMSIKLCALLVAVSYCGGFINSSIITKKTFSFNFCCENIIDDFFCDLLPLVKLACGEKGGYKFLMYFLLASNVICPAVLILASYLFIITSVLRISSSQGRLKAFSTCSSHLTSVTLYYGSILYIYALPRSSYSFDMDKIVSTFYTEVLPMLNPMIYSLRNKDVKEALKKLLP
Procedure, shortened: as §1

[11] = biological target: T11, OR9I1 (Homo sapiens) (UniProt Q8NGQ6)
T11 sequence (whole entry): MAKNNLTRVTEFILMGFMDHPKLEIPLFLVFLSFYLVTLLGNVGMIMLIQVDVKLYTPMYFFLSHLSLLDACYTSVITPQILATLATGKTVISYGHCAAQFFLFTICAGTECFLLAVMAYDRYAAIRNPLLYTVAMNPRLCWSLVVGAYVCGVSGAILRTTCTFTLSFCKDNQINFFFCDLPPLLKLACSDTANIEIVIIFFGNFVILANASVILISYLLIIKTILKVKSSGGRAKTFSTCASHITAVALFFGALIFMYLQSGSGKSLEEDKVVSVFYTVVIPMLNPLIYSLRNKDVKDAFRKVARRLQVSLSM
Procedure, shortened: as §1

[12] = biological target: T12, OR9K2 (Homo sapiens) (UniProt Q8NGE7)
T12 sequence (whole entry): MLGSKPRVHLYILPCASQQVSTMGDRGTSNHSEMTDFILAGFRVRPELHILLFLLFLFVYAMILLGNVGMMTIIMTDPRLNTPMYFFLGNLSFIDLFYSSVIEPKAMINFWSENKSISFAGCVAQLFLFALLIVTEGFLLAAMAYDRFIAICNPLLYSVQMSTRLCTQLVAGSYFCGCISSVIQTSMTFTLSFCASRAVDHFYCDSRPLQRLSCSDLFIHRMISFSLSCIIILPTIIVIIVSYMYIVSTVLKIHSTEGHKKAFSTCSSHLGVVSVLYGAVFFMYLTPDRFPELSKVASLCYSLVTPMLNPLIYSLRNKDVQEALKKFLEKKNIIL
Procedure, shortened: as §1

[13] = system: T13, OR9K2 R207H
T13 sequence (whole entry): T12 sequence (whole entry) with R207H
Procedure, shortened: as §1

[14] = biological target: T14, OR9Q1 (Homo sapiens) (UniProt Q8NGQ5)
T14 sequence (whole entry): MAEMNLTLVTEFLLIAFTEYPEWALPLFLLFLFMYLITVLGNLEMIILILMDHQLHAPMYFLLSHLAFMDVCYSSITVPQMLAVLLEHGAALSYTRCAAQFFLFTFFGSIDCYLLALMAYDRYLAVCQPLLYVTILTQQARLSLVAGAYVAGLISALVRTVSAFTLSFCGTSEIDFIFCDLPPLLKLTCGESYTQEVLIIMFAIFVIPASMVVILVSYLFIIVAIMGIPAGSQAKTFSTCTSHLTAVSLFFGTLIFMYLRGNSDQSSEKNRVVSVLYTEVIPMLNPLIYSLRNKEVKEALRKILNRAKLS
Procedure, shortened: as §1

[15] = system: T15, OR9Q1 A83T
T15 sequence (whole entry): T14 sequence (whole entry) with A83T
Procedure, shortened: as §1

[16] = biological target: T16, OR9Q2 (Homo sapiens) (UniProt Q8NGE9)
T16 sequence (whole entry): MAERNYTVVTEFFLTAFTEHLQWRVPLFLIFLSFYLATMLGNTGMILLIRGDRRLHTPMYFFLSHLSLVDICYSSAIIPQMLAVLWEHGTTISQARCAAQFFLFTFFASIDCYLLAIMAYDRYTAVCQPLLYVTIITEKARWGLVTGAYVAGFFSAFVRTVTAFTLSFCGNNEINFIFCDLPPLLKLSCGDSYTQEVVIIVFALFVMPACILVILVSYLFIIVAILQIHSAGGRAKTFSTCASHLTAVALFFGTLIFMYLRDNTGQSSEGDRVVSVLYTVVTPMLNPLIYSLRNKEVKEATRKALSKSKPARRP
Procedure, shortened: as §1

[17] = system: T17, OR9Q2 C179R
T17 sequence (whole entry): T16 sequence (whole entry) with C179R
Procedure, shortened: as §1

[18] = biological target: T18, Or5k16 (Mus musculus) (UniProt Q7TS48)
T18 sequence (whole entry): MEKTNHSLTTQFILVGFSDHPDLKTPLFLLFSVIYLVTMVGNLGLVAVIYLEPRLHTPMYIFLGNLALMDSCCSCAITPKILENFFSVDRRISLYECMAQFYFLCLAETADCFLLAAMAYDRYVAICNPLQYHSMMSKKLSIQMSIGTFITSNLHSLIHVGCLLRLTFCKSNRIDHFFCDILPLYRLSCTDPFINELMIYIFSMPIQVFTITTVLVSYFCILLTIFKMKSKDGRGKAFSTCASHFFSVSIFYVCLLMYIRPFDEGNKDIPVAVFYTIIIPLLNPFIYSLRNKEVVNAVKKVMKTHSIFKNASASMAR
Procedure, shortened: as §1

[19] = biological target: T19, OR9G9 (Homo sapiens) (UniProt P0C7N8)
T19 sequence (whole entry): T10 sequence (whole entry) with G193C
Procedure, shortened: as §1

Measured: odorant receptor agonist call

CC(C)=CCCC(C)=CCO
inactive: [1] | [2] | [3] | [4]

O=C(O)CCCCCCCCCC(=O)O
inactive: [1]

O=C(O)CCCCCCCCCCCBr
inactive: [1]

O=C(O)CCCCBr
inactive: [1]

CC1=NC(C)C(C)S1 (centres undefined)
active: [18]
not listed: [1] | [2] | [3] | [4] | [19]
inactive: all other assays above

O=C(O)CCCCCC(=O)O
inactive: [1]

CC1=C(O)C(=O)OC1C (centres undefined)
not listed: [1] | [2] | [3] | [4] | [18] | [19]
inactive: all other assays above

CCCCCCCCCCCC=O
inactive: [1]

CCCCCCCCCC(=O)[O-].[H+]
inactive: [1] | [2] | [4]
active: [3]

CCCC(S)CCOC(C)=O (centres undefined)
not listed: [1] | [2] | [3] | [4] | [18] | [19]
inactive: all other assays above

CC1=C(O)C(=O)C(C)O1 (centres undefined)
not listed: [1] | [2] | [3] | [4] | [18] | [19]
inactive: all other assays above

O=C(O)CCCBr
inactive: [1]

CCCCC(S)C(C)CO (centres undefined)
inactive: [5] | [6] | [7] | [19] | [11] | [12] | [14] | [16]

CCCCCCC=CCCC=O
not listed: [1] | [2] | [3] | [4] | [10] | [12] | [18]
inactive: all other assays above

O=C([O-])CCCCC(=O)[O-].[H+].[H+]
inactive: [1]

CCC(S)C(C)CO (centres undefined)
inactive: [5] | [6] | [7] | [19] | [11] | [12] | [14] | [16]

CCCC(=O)C(C)=O
active: [3]
inactive: [2] | [4]

CCCCCC1=C(C)CCC1=O
inactive: [2] | [3] | [4]

CCCCCC=O
inactive: [2] | [3] | [4]

CCCCCCCC(=O)[O-].[H+]
active: [1] | [3]
inactive: [4]

CCCCCCCCS
inactive: [2] | [4]
active: [3]

O=C([O-])CCCCCCCC(=O)[O-].[H+].[H+]
inactive: [1] | [2] | [4]
